{"source": "ChEMBL document CHEMBL4382247", "about": "“A novel series of napabucasin derivatives as orally active inhibitors of signal transducer and activator of transcription 3 (STAT3)” (Eur J Med Chem, 2019)", "key": {"[1]": {"molecular_target": "T1, Signal transducer and activator of transcription 3 (Homo sapiens, UniProt P40763)", "T1 sequence (P40763 whole entry)": "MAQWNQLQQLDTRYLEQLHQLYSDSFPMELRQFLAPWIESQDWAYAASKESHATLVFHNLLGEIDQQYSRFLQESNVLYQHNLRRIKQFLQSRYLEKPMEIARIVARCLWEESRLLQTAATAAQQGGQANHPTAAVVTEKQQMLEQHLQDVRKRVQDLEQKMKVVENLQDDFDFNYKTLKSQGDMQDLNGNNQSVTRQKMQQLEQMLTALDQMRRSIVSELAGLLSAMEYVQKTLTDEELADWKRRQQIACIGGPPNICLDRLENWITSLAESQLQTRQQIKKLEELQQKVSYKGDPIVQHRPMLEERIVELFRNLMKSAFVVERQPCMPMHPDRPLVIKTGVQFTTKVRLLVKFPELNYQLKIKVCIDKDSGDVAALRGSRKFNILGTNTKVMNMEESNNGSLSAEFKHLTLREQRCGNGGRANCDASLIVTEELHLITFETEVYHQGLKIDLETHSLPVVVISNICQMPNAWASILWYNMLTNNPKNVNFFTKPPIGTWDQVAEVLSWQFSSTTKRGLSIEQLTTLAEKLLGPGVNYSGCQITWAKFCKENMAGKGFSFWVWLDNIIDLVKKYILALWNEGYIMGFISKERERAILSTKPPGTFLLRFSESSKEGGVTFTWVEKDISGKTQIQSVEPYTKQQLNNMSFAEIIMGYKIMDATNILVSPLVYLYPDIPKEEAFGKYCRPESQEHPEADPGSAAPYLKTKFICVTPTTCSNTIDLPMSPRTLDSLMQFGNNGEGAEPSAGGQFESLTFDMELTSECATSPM", "experiment": "Inhibition of STAT3 phosphorylation at Y705 residue in human U251 cells at 200 nM after 24 hrs by Western blot analysis", "type": "cell-based", "procedure,_shortened": "(§1)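 Cells treated 24 and 48 h. Lysed in RIPA with protease inhibitors, protein quantified by BCA, equal amounts run on 10% SDS-PAGE and transferred to PVDF. Blocked in 5% milk, probed overnight at 4 °C with anti-total STAT3, anti-p-STAT3 (Tyr705) and GAPDH antibodies. ECL detection.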"}, "PC-3": {"system": "PC-3", "experiment": "Antiproliferative activity against human PC3 cells after 72 hrs by MTT assay", "type": "functional, cell-based", "settings": "PC-3, 72 h", "procedure,_shortened": "(§2)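 Cells seeded at 5 × 10^3 per well and cultured 24 h before compound addition at varied concentrations, then grown a further 72 h; 0.5% DMSO as solvent control. MTT (5mg/ml solution) added for 4 h, formazan dissolved in DMSO, absorbance read at 570nm. Each treatment in triplicate; Mean ± SD.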"}, "[2]": {"experiment": "Toxicity in BALB/c mouse implanted with mouse CT26 cells assessed as effect on lung morphology by measuring cell inflammation at 50 mg/kg, po administered once daily by H and E staining based histopathological analysis", "type": "organism-based", "settings": "in vivo", "procedure,_shortened": "(§3)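 CT-26 subcutaneous flank tumour model in male BALB/c mice, five per group, dosed orally at 50mg/kg daily in 5% NMP/95% PEG 400 versus vehicle. After treatment, heart, liver, spleen, lung and kidney collected, sectioned and stained with H&E for histological examination.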"}, "[3]": {"molecular_target": "T1, Signal transducer and activator of transcription 3", "experiment": "Inhibition of biotin-labelled DNA probe binding to recombinant N-terminal FLAG-tagged STAT3 (unknown origin) expressed in HEK293 cells at 100 to 200 nM by EMSA", "type": "cell-based", "procedure,_shortened": "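HEK293T cells transiently transfected with N-terminal FLAG-STAT3 (10 µg per 10 cm dish) and harvested at 48 h. STAT3 purified on anti-FLAG magnetic beads and eluted with FLAG peptide (200 µg/mL). Chemiluminescent EMSA with biotin-labelled STAT3 probe, 5 µL protein and 1 µL probe per lane. Cold-probe and anti-STAT3 antibody lanes included.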"}, "[4]": {"experiment": "Toxicity in BALB/c mouse implanted with mouse CT26 cells assessed as effect on kidney morphology by measuring necrosis at 50 mg/kg, po administered once daily by H and E staining based histopathological analysis", "type": "organism-based", "settings": "in vivo", "procedure,_shortened": "as §3"}, "[5]": {"experiment": "Toxicity in BALB/c mouse implanted with mouse CT26 cells assessed as effect on spleen morphology by measuring necrosis at 50 mg/kg, po administered once daily by H and E staining based histopathological analysis", "type": "organism-based", "settings": "in vivo", "procedure,_shortened": "as §3"}, "[6]": {"experiment": "Toxicity in BALB/c mouse implanted with mouse CT26 cells assessed as effect on spleen morphology by measuring edema at 50 mg/kg, po administered once daily by H and E staining based histopathological analysis", "type": "organism-based", "settings": "in vivo", "procedure,_shortened": "as §3"}, "[7]": {"experiment": "Hepatotoxicity in BALB/c mouse implanted with mouse CT26 cells assessed as effect on liver morphology by measuring necrosis at 50 mg/kg, po administered once daily by H and E staining based histopathological analysis", "type": "toxicity, organism-based", "settings": "in vivo", "procedure,_shortened": "as §3"}, "[8]": {"experiment": "Cardiotoxicity in BALB/c mouse implanted with mouse CT26 cells assessed as effect on heart morphology by measuring edema at 50 mg/kg, po administered once daily by H and E staining based histopathological analysis", "type": "toxicity, organism-based", "settings": "in vivo", "procedure,_shortened": "as §3"}, "HT-29 [9]": {"system": "HT-29", "experiment": "Potency index, ratio of napabucasin IC50 to test compound IC50 for human HT-29 cells", "type": "functional"}, "[10]": {"molecular_target": "T1, Signal transducer and activator of transcription 3", "experiment": "Inhibition of STAT3 phosphorylation at Y705 residue in human HepG2 cells at 400 nM after 24 to 48 hrs by sandwich-ELISA", "type": "cell-based", "procedure,_shortened": "(§4)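 Cells treated 24 or 48 h. Whole-cell lysates made in lysis buffer with protease inhibitor cocktail. Total STAT3 and p-STAT3 Y705 measured by sandwich ELISA. Three repeats; groups compared with control by paired t-test; means ± S.D.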"}, "HepG2 [11]": {"system": "HepG2", "experiment": "Potency index, ratio of napabucasin IC50 to test compound IC50 for human HepG2 cells", "type": "functional"}, "[12]": {"experiment": "Toxicity in BALB/c mouse implanted with mouse CT26 cells assessed as effect on kidney morphology by measuring cell inflammation at 50 mg/kg, po administered once daily by H and E staining based histopathological analysis", "type": "organism-based", "settings": "in vivo", "procedure,_shortened": "as §3"}, "HepG2 [13]": {"system": "HepG2", "experiment": "Decrease in total STAT3 level in human HepG2 cells at 400 nM after 24 hrs by Western blot analysis", "type": "ADME, cell-based", "settings": "hepg2, 24 h, 0.4 µM", "procedure,_shortened": "as §1"}, "U-251 [14]": {"system": "U-251", "experiment": "Decrease in total STAT3 level in human U251 cells at 200 nM after 24 hrs by Western blot analysis", "type": "ADME, cell-based", "settings": "u-251, 24 h, 0.2 µM", "procedure,_shortened": "as §1"}, "CT26 [15]": {"system": "CT26", "experiment": "Antitumor activity against mouse CT26 cells implanted in BALB/c mouse assessed as tumor growth at 50 mg/kg, po administered once daily measured every 3 days relative to control", "type": "functional", "procedure,_shortened": "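Male BALB/c mice, 6 weeks old, given 1 × 10^6 CT-26 cells subcutaneously in the right flank. At about 70 mm3 tumour volume, randomized into groups of five and dosed orally once daily with 50mg/kg or vehicle (5% NMP in PEG 400). Tumours measured by caliper every 3 days, V = ab^2/2. Tumours weighed at sacrifice. TGI computed from mean tumour weights. T/C computed as mean RTV (Vt/V0) treated over control.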"}, "HepG2 [16]": {"system": "HepG2", "experiment": "Decrease in total STAT3 expression in human HepG2 cells at 400 nM after 24 hrs by DAPI staining based immunofluorescence microscopic analysis", "type": "ADME, cell-based", "settings": "hepg2, 24 h, 0.4 µM", "procedure,_shortened": "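HepG2 cells treated 24 h, stained with the same anti-total STAT3 antibody as the blots, nuclei counterstained with DAPI. Imaged on an inverted microscope with a 20× objective.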"}, "[17]": {"molecular_target": "T1, Signal transducer and activator of transcription 3", "experiment": "Inhibition of STAT3 phosphorylation at Y705 residue in human HepG2 cells at 400 nM after 24 hrs by Western blot analysis", "type": "cell-based", "procedure,_shortened": "as §1"}, "[18]": {"molecular_target": "T1, Signal transducer and activator of transcription 3", "experiment": "Inhibition of STAT3 phosphorylation at Y705 residue in human U251 cells at 200 nM after 24 to 48 hrs by sandwich-ELISA", "type": "cell-based", "procedure,_shortened": "as §4"}, "HT-29 [19]": {"system": "HT-29", "experiment": "Antiproliferative activity against human HT-29 cells after 72 hrs by MTT assay", "type": "functional, cell-based", "settings": "HT-29, 72 h", "procedure,_shortened": "as §2"}, "CT26 [20]": {"system": "CT26", "experiment": "Antiproliferative activity against mouse CT26 cells after 72 hrs by MTT assay", "type": "functional, cell-based", "settings": "CT26, 72 h", "procedure,_shortened": "as §2"}, "[21]": {"experiment": "Toxicity in BALB/c mouse implanted with mouse CT26 cells assessed as effect on spleen morphology by measuring cell inflammation at 50 mg/kg, po administered once daily by H and E staining based histopathological analysis", "type": "organism-based", "settings": "in vivo", "procedure,_shortened": "as §3"}, "U-251 [22]": {"system": "U-251", "experiment": "Potency index, ratio of napabucasin IC50 to test compound IC50 for human U251 cells", "type": "functional"}, "HepG2 [23]": {"system": "HepG2", "experiment": "Antiproliferative activity against human HepG2 cells after 72 hrs by MTT assay", "type": "functional, cell-based", "settings": "HepG2, 72 h", "procedure,_shortened": "as §2"}, "[24]": {"experiment": "Toxicity in BALB/c mouse implanted with mouse CT26 cells assessed as effect on lung morphology by measuring necrosis at 50 mg/kg, po administered once daily by H and E staining based histopathological analysis", "type": "organism-based", "settings": "in vivo", "procedure,_shortened": "as §3"}, "[25]": {"experiment": "Aqueous solubility of the compound in water at 2 mg after 24 hrs by HPLC analysis", "type": "physicochemical", "procedure,_shortened": "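Aqueous solubility measured by HPLC against calibration standards at 15–125 µg/mL. Values are the mean of at least three determinations ± SD.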"}, "[26]": {"experiment": "Hepatotoxicity in BALB/c mouse implanted with mouse CT26 cells assessed as effect on liver morphology by measuring cell inflammation at 50 mg/kg, po administered once daily by H and E staining based histopathological analysis", "type": "toxicity, organism-based", "settings": "in vivo", "procedure,_shortened": "as §3"}}, "note": "pIC50: −log10 of the molar value. Calls of active or inactive are those of the source. The rule behind the calls is not given here."}
{"compound": "O=C(NCCN1CCCCC1)c1cc2c(o1)C(=O)c1ccccc1C2=O", "values": [{"measurement": "inhibition", "setting": "[1]", "result": "Active"}, {"measurement": "pIC50", "setting": "PC-3", "result": 5.38}, {"measurement": "Activity", "setting": "[2]", "result": "Non-Toxic"}, {"measurement": "inhibition", "setting": "[3]", "result": "Active"}, {"measurement": "Activity", "setting": "[4]", "result": "Non-Toxic"}, {"measurement": "Activity", "setting": "[5]", "result": "Non-Toxic"}, {"measurement": "Activity", "setting": "[6]", "result": "Non-Toxic"}, {"measurement": "Activity", "setting": "[7]", "result": "Non-Toxic"}, {"measurement": "Activity", "setting": "[8]", "result": "Non-Toxic"}, {"measurement": "Ratio IC50", "setting": "HT-29 [9]", "result": ">10"}, {"measurement": "inhibition", "setting": "[10]", "result": "Active"}, {"measurement": "Ratio IC50", "setting": "HepG2 [11]", "result": ">10"}, {"measurement": "Activity", "setting": "[12]", "result": "Non-Toxic"}, {"measurement": "Activity", "setting": "HepG2 [13]", "result": "Toxic"}, {"measurement": "Activity", "setting": "U-251 [14]", "result": "Toxic"}, {"measurement": "T/C", "setting": "CT26 [15]", "result": 28, "unit": "%"}, {"measurement": "Activity", "setting": "HepG2 [16]", "result": "Toxic"}, {"measurement": "inhibition", "setting": "[17]", "result": "Active"}, {"measurement": "inhibition", "setting": "[18]", "result": "Active"}, {"measurement": "pIC50", "setting": "HT-29 [19]", "result": 7.15}, {"measurement": "pIC50", "setting": "CT26 [20]", "result": 6.85}, {"measurement": "Activity", "setting": "[21]", "result": "Non-Toxic"}, {"measurement": "Ratio IC50", "setting": "U-251 [22]", "result": ">10"}, {"measurement": "pIC50", "setting": "HepG2 [23]", "result": 6.31}, {"measurement": "Activity", "setting": "[24]", "result": "Non-Toxic"}, {"measurement": "solubility at 24 h", "setting": "[25]", "result": 201, "unit": "µM"}, {"measurement": "Activity", "setting": "[26]", "result": "Non-Toxic"}]}
